First the molecules themselves.
B1: tRNA (parent)
chain: GUUCCGUUGGCGUAAUGGUAACGCGUCUCCCUCCUAAGGAGAAGACUGCGGGUUCGAGUCCCGUACGGAACG

Variants at the floor of the assay were thinned out.

Variants of B1 are the subject of the data set. Description: yeast fitness relative to wild type (ratio to wild type); higher = fitter; tRNA-Arg(CCU), competitive growth, 37 C, YPD. The method in brief: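 Variants of the tRNA-Arg(CCU) gene, chemically synthesised with a 3% per-site mutation rate at 69 sites, were placed at the native genomic locus in Saccharomyces cerevisiae. The pooled strains were competed in YPD at 37°C for 24 hours in six parallel replicates. Gene amplicons from the start population and from each end population were read by 100-nucleotide paired-end sequencing. Darwinian fitness relative to wild type came from changes in genotype frequencies; genotypes needed ≥ 100 starting reads, and estimates < 0.5 were set to 0.5.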
On to U2C G12A A36U, for which the yeast fitness was not above 0.5.
The value for U2C C24G U53G A57G was not above 0.5; that for U2C C49G was 0.798.
Next, U2C G10C A45C: not above 0.5.
As to U2C G12A A15G C66U, the yeast fitness came to 0.577.
As for U2C C24A U26A U47C, the yeast fitness is not above 0.5.
As to U2C C34U A65U, the yeast fitness was found to be 0.6.
As for U2C G18C G25C A40C G51A G56A C66G, the yeast fitness was not above 0.5.
In the case of U2C G18A C24A U28A U32C A57C G67U, the yeast fitness is not above 0.5.
For U2C C27G C31G A69U, the yeast fitness is not above 0.5.
Turning to U2C G18A C29A, the yeast fitness is not above 0.5.
Next, U2C G9A A20G: 1.07; U2C C34G: 0.62.
Turning to U2C G48A G67A, the yeast fitness amounted to 0.633.
Turning to U2C G25C A43U, the yeast fitness worked out at 0.624.
Take U2C G10A U54A: the yeast fitness was determined as 0.554.
As for U2C C27G U28A A43U, the yeast fitness was found to be 0.629.
Next, U2C G17C G23A C49G: not above 0.5; U2C C30A: 0.89; U2C C30U: 0.967.
Turning to U2C G10A C30U, the yeast fitness turned out to be 0.629.
For U2C G23A C33G U35G C60U C62G, the yeast fitness was not above 0.5.
For the variant U2C C34G A45C A57C, the yeast fitness is not above 0.5.
On to U2C C29U A37G A57G, for which the yeast fitness is not above 0.5.
Turning to U2C C27A A69C, the yeast fitness is not above 0.5.
For the variant U2C C49U C62U, the yeast fitness amounted to 0.521.
On to U2C C24G U26G C34A A36C, for which the yeast fitness was not above 0.5.
Next, U2C C34U C46A: not above 0.5; U2C C31U: 0.892; U2C C31A: 0.879.
The value for U2C C31G was 1.04; that for U2C G17C G23C G25C U35A A42U A70G was not above 0.5.
Turning to U2C G18A U28C A42C, the yeast fitness was not above 0.5.
As for U2C C29U G38C A43U U53G G63C, the yeast fitness was not above 0.5.
Regarding U2C G10C C31U A43G, the yeast fitness worked out at 0.525.
With U2C C24U U26A U28G U54G, the yeast fitness is not above 0.5.
Next, U2C C30G C33A A65C: not above 0.5.
Next, U2C C24G: 0.946; U2C C22A C29A C55U C61A: not above 0.5.
Regarding U2C C22A C29A G51C, the yeast fitness stood at 0.596.
As for U2C C49G C55U, the yeast fitness is 0.573.
In the case of U2C G18A C24U A42G G68A, the yeast fitness is not above 0.5.
Turning to U2C G6A A20U C30U A36U C62U, the yeast fitness is not above 0.5.
The value for U2C C66A A69C was not above 0.5; that for U2C C30G C31G C46G U54A was not above 0.5; that for U2C C27A was 0.749.
As to U2C C24G A37G G58A G67A, the yeast fitness is not above 0.5.
Regarding U2C G10A, the yeast fitness amounted to 0.803.
Consider U2C C31G G58A C61G U64G A69C, for which the yeast fitness was not above 0.5.
Regarding U2C G6A G23A C27U A45C U47C C60A, the yeast fitness was not above 0.5.
Next, U2C C24U C29U C30A A69U: not above 0.5; U2C C29A A43G: 0.603.
In the case of U2C C24G A36G A42U A45U, the yeast fitness was not above 0.5.
U2C C27A A65G: the yeast fitness came out at 0.632.
Consider U2C C24G C49U, for which the yeast fitness is not above 0.5.
Next, U2C C24G C46U A70U: 0.537.
For U2C G38A C55A, the yeast fitness is not above 0.5.
U2C G48A A69C: the yeast fitness came out at 0.705.
Regarding U2C G23C C31G C33U A42G G50U G52C G58C, the yeast fitness was not above 0.5.
On to U2C C29U C31G U35A, for which the yeast fitness was not above 0.5.
As to U2C G10C G51A C60U G67A, the yeast fitness was not above 0.5.
In the case of U2C C27A G41A C49A U53C U54C U64C, the yeast fitness was not above 0.5.
Regarding U2C C27A G41A C49A U53C U54C, the yeast fitness is not above 0.5.
For U2C C31G U35A A69U, the yeast fitness is not above 0.5.
Next, U2C C24U C60A: not above 0.5; U2C G48A C60A A70G: not above 0.5.
The value for U2C C24U U59C was 0.537; that for U2C G12C A14G C29U was not above 0.5.
U2C C61G: the yeast fitness was found to be 0.553.
The value for U2C C61A was 0.783.
Next, U2C G12A G18C C33U C60A: not above 0.5.
Turning to U2C G6A, the yeast fitness stood at 0.998.
For the variant U2C G18C C55G C61G, the yeast fitness was found to be 0.541.
Next, U2C C46G: 0.98.
Consider U2C C22G A37C A45U G67A, for which the yeast fitness is not above 0.5.
In the case of U2C G6A C11U, the yeast fitness is 0.587.
As to U2C G9C U28C G50C A57C A69U, the yeast fitness was not above 0.5.
In the case of U2C C22A, the yeast fitness is 0.927.
As to U2C C22U A40U, the yeast fitness came to 0.574.
Take U2C G18C: the yeast fitness was 0.723.
Next, U2C G18A: 0.806; U2C G10C A14U G38C: not above 0.5; U2C G48A C66U: 0.681.
Turning to U2C C30U C31G G50U, the yeast fitness is not above 0.5.
U2C G23C: the yeast fitness was determined as 0.651.
Regarding U2C G25C C31U U32A, the yeast fitness was not above 0.5.
The value for U2C C24U C31U C46A U59A C61A was not above 0.5; that for U2C C29U C62U A70U was not above 0.5; that for U2C C30U C31G was 0.771.
With U2C C30U A36C A45U G50C, the yeast fitness is not above 0.5.
In the case of U2C G25C A70G, the yeast fitness amounted to 0.978.
The value for U2C C27G A43U A45U A69U was not above 0.5.
Turning to U2C G9A U16C, the yeast fitness came to 0.602.
The value for U2C C22U G48A G63C was 0.701; that for U2C G18A C24A U28A U32C was not above 0.5; that for U2C G9A C24G C30U C62U was not above 0.5.
For U2C C22G A36G, the yeast fitness amounted to 0.651.
As to U2C G17A A37C A65G, the yeast fitness worked out at 0.539.
With U2C G9C, the yeast fitness is 0.722.
Next, U2C G10C A36C: 0.587.
On to U2C C27A C62A, for which the yeast fitness turned out to be 0.641.
On to U2C G12A, for which the yeast fitness came out at 0.993.
Consider U2C G38A C60G, for which the yeast fitness came out at 0.558.
The value for U2C C27A A40G C61G was not above 0.5; that for U2C G10C C24A C31U A36C G48A was not above 0.5.
With U2C C55A G56C G67C, the yeast fitness is not above 0.5.
For the variant U2C C11U G12A A15G U54C C66U G68C A69U, the yeast fitness was not above 0.5.
In the case of U2C C49G A65G, the yeast fitness came to 0.594.
The value for U2C C49G G58A was not above 0.5; that for U2C G25A A69U was 0.711.
Consider U2C C60A, for which the yeast fitness was 0.66.
Take U2C G18C C30U C61G: the yeast fitness is not above 0.5.
Consider U2C C22G U53C, for which the yeast fitness was 0.504.
For U2C G23C C29A C49G A57U, the yeast fitness is not above 0.5.
For the variant U2C G48A G63C, the yeast fitness amounted to 0.953.
As to U2C C27U A69C, the yeast fitness was 0.729.
Next, U2C G12C C34A A40C: not above 0.5.
The value for U2C G18C G25C C30A G63C was not above 0.5; that for U2C G10C G41A G50C was 0.585.
For the variant U2C C31G G58A, the yeast fitness is not above 0.5.
For U2C G25A A42U A65C G67C, the yeast fitness is not above 0.5.
Turning to U2C C31U A57U, the yeast fitness was determined as 0.535.
Next, U2C G9C C24U U26G: not above 0.5; U2C G12C C49U A65G: not above 0.5; U2C C33G C34U C49U: not above 0.5.
With U2C C31G C62A, the yeast fitness was 0.532.
For the variant U2C C24U G44C A69U, the yeast fitness is not above 0.5.
Take U2C G23A C31G G58A: the yeast fitness is not above 0.5.
Regarding U2C C62U, the yeast fitness worked out at 0.882.
For the variant U2C C62A, the yeast fitness is 0.677.
The value for U2C C46U G50A was 0.737; that for U2C G6A U16A was 0.65.
U2C C27U G41A: the yeast fitness was 1.06.
The value for U2C G12A A15G C62U was not above 0.5.
Turning to U2C G10A C34G C46U G48C U54G, the yeast fitness is not above 0.5.
With U2C C22G C31U C60U C61U, the yeast fitness came out at 0.527.
With U2C G41A C62U, the yeast fitness turned out to be 0.528.
Turning to U2C C29U C34U A57C U64C, the yeast fitness is not above 0.5.
Next, U2C G38A U47A C55G C61U: not above 0.5; U2C G23A C46U: 0.528.
U2C G17C G23A G52A C61U: the yeast fitness was not above 0.5.
In the case of U2C G10A C46G G50A, the yeast fitness is not above 0.5.
Regarding U2C C24G A42U, the yeast fitness was not above 0.5.
As for U2C C30U C33U G63C, the yeast fitness was not above 0.5.
Turning to U2C C30U A37C G38C U54A, the yeast fitness was not above 0.5.
As to U2C C62U G68C A69G, the yeast fitness is not above 0.5.
The value for U2C C46U C66U was 0.779; that for U2C G17A U19C G50C G56C was not above 0.5.
Consider U2C G10A C49A A65U, for which the yeast fitness is not above 0.5.
Next, U2C G10C C11U C34A A37C: 0.609; U2C C27A C31G: 0.557.
Take U2C G39A: the yeast fitness was determined as 0.884.
Take U2C C49A C62U: the yeast fitness was not above 0.5.
In the case of U2C G25C, the yeast fitness amounted to 0.953.
U2C G25A: the yeast fitness turned out to be 0.943.
Take U2C C61G U64C: the yeast fitness is not above 0.5.
Turning to U2C G9C U13C G68C, the yeast fitness was not above 0.5.
In the case of U2C C31G U35A G63A, the yeast fitness was not above 0.5.
For U2C C24G C30U C62U, the yeast fitness is not above 0.5.
U2C G12A A15G: the yeast fitness was not above 0.5.
Consider U2C G23C C33A G50C G58C A70G, for which the yeast fitness is not above 0.5.
Turning to U2C C24G C34U C49A, the yeast fitness was not above 0.5.
The value for U2C G38A A70G was 0.541.
As for U2C G18C C30U A57C U64C, the yeast fitness was not above 0.5.
With U2C C29A U53C C62A G67A, the yeast fitness is not above 0.5.
In the case of U2C C55G, the yeast fitness was found to be 0.583.
Consider U2C G23C C27G A45G G52A C66A, for which the yeast fitness was 0.534.

The values above are taken from the RNAGym collection of RNA variant scans (doi:10.1126/science.aae0568).
